Experimental data from ChEMBL document CHEMBL2146386, “Hispolon attenuates balloon-injured neointimal formation and modulates vascular smooth muscle cell migration via AKT and ERK phosphorylation” (J Nat Prod, 2012).
≈ marks a conversion by molar mass, not a printed value. Calls of active or inactive are those of the source. No cut-off for these calls is given here.

What was measured:
[1] = biological target: Focal adhesion kinase 1 (Rattus norvegicus) (UniProt O35346); assay: Inhibition of FAK-mediated FBS-induced cell migration of rat A10 cells at 15 ug/mL after 18 hrs by scratch-wound assay; assay type: cell-based
Sequence of Focal adhesion kinase 1 (Rattus norvegicus) (O35346 whole entry): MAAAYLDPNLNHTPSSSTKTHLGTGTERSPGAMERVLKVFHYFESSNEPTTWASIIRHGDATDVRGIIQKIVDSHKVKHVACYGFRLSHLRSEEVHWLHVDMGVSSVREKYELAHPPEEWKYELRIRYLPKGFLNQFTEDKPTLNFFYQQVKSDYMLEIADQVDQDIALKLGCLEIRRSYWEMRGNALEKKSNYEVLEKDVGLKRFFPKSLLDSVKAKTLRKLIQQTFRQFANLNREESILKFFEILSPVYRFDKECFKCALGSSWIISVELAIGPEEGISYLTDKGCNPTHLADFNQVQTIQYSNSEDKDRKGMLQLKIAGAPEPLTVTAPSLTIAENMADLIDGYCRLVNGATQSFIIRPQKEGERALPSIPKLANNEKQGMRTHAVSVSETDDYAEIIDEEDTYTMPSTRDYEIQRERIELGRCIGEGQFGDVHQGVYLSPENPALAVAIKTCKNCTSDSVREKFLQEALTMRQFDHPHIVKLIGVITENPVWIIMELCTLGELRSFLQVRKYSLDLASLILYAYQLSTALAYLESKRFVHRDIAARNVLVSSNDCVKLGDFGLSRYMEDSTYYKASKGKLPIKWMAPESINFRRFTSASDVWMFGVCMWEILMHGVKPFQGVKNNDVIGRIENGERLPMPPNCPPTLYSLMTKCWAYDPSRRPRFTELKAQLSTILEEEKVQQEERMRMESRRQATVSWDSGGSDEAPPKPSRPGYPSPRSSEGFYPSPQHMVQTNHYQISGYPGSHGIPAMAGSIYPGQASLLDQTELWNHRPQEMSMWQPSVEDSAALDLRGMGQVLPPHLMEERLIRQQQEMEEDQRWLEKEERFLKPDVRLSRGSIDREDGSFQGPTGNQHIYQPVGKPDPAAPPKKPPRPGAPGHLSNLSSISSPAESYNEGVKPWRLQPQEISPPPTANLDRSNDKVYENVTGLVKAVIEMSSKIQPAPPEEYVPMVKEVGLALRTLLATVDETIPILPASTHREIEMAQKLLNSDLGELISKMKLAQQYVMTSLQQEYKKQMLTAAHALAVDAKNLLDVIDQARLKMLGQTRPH
Procedure, shortened: (§1)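 A10 VSMC (3 × 10^4) grown to 80–90% confluence in six-well plates, and the monolayer centre scraped with a micropipet tip. After a PBS wash, cells were exposed to 10, 15 or 20 μg/mL and photographed at 18 h. Cells crossing lines drawn at the original wound edges were counted in six random fields per triplicate treatment. Three experiments.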

[2] = biological target: Focal adhesion kinase 1 (Rattus norvegicus) (UniProt O35346); assay: Inhibition of FAK in rat A10 cells assessed as inhibition of serum-induced PI3K expression after 24 hrs by Western blot analysis; assay type: cell-based
Procedure, shortened: (§2)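 A10 VSMC in six-well plates incubated 24 h with 10, 15 and 20 μg/mL in DMEM containing 15% FBS, with 15% FBS as control. Lysed in SDS/DTT buffer at 95 °C. Western blot on PVDF used specific antibodies (p-AKT, PI3K, p-FAK, TIMP-1, TIMP-2), β-actin loading control, ECL detection, and densitometry relative to control as 100%.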

[3] = biological target: Focal adhesion kinase 1 (Rattus norvegicus) (UniProt O35346); assay: Inhibition of FAK phosphorylation in rat A10 cells after 24 hrs by Western blot analysis; assay type: cell-based; procedure, shortened: as §2
A10 [4] = assay: Upregulation of TIMP1 expression in rat A10 cells after 24 hrs by Western blot analysis; assay type: functional, cell-based; procedure, shortened: as §2
[5] = biological target: Focal adhesion kinase 1 (Rattus norvegicus) (UniProt O35346); assay: Inhibition of FAK-mediated […] activity in rat A10 cells after 24 hrs by zymographic analysis; assay type: cell-based
Procedure, shortened: (§3)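 Culture medium of A10 VSMC treated 24 h was electrophoresed (120 V, 90 min) in 10% SDS-PAGE with 0.1% gelatin. Gels were washed in 2.5% Triton X-100, then incubated overnight (12–15 h) at 37 °C in 40 mM Tris-HCl pH 8.0 with 10 mM CaCl2 and 1% NaN3. Stained with Coomassie blue and destained.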

[6] = biological target: Focal adhesion kinase 1 (Rattus norvegicus) (UniProt O35346); assay: Inhibition of FAK in rat A10 cells assessed as inhibition of serum-induced AKT phosphorylation after 24 hrs by Western blot analysis; assay type: cell-based; procedure, shortened: as §2
A10 [7] = assay: Upregulation of TIMP2 expression in rat A10 cells after 24 hrs by Western blot analysis; assay type: functional, cell-based; procedure, shortened: as §2
[8] = biological target: Focal adhesion kinase 1 (Rattus norvegicus) (UniProt O35346); assay: Inhibition of FAK-mediated MMP2 activity in rat A10 cells after 24 hrs by zymographic analysis; assay type: cell-based; procedure, shortened: as §3
[9] = biological target: Focal adhesion kinase 1 (Rattus norvegicus) (UniProt O35346); assay: Inhibition of FAK-mediated ERK2 phosphorylation in rat A10 cells after 30 mins by Western blot analysis; assay type: cell-based
Procedure, shortened: (§4)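 Western blot of A10 VSMC after 30 min exposure to 10, 15 and 20 μg/mL, probed for phosphorylated ERK1/2 alongside total ERK1/2. Serum-stimulated cells served as comparison. ECL detection.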

Rattus norvegicus [10] = assay: Antirestenotic activity in Sprague-Dawley rat assessed as reduction in balloon injury-induced neointimal:[…] area ratio in carotid artery at 20 mg/mL, administered topically measured after 2 weeks by hematoxylin and eosin staining method relative to vehicle-treated control; assay type: functional; set-up: scale not given: the % may be the effect or the level left
Procedure, shortened: (§5)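 Male Sprague–Dawley rats (350–400 g) underwent carotid balloon injury, 8 per group: untreated injury control or a 10 or 20 mg/mL solution. Sham controls were included. Vessels were embedded, cut into 10 μm sections and stained with H&E. The neointimal:media area ratio was measured by computerized image analysis. Two separate experiments.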

[11] = biological target: Focal adhesion kinase 1 (Rattus norvegicus) (UniProt O35346); assay: Inhibition of FAK-mediated FBS-induced cell migration of rat A10 cells at 10 ug/mL after 18 hrs by scratch-wound assay; assay type: cell-based; procedure, shortened: as §1
[12] = biological target: Focal adhesion kinase 1 (Rattus norvegicus) (UniProt O35346); assay: Inhibition of FAK-mediated FBS-induced migration of rat A10 cells at 15 and 20 ug/mL after 18 hrs by transwell assay; assay type: cell-based
Procedure, shortened: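 Trans-well chambers with 6.5 mm polycarbonate filters, 8 μm pores. A10 VSMC (4 × 10^5 mL−1) with 0–20 μg/mL in serum-free DMEM were placed in the upper chamber for 18 h at 37 °C. Cells on the lower filter surface were methanol-fixed, Giemsa-stained and counted at 200× in 10 random fields. Three experiments in duplicate.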

[13] = biological target: Focal adhesion kinase 1 (Rattus norvegicus) (UniProt O35346); assay: Inhibition of FAK-mediated FBS-induced cell migration of rat A10 cells at 20 ug/mL after 18 hrs by scratch-wound assay; assay type: cell-based; procedure, shortened: as §1
A10 [14] = assay: Induction of apoptosis in rat A10 cells assessed as sub-G1 cells at 10 to 40 ug/mL after 24 hrs by PI-staining based flow cytometric analysis relative to vehicle-treated control; assay type: cell-based; conditions: a10, 24 h
Procedure, shortened: (§6)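 A10 VSMC treated 24 h with 10–60 μg/mL in 15% FBS, with […] alone as control. Cells harvested with trypsin-EDTA, fixed in 70% ethanol and stained with propidium iodide plus RNase A and Nonidet P-40 for at least 30 min on ice in the dark. Three experiments.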

Rattus norvegicus [15] = assay: Antirestenotic activity in Sprague-Dawley rat assessed as reduction in balloon injury-induced PCNA expression in carotid artery at 10 and 20 mg/mL, administered topically measured after 2 weeks by immunohistochemistry
A10 [16] = assay: Antiproliferative activity against rat A10 cells at 30 to 40 ug/mL after 24 hrs by MTT assay relative to control; assay type: cell-based; conditions: a10, 24 h
Procedure, shortened: (§7)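 A10 rat aortic VSMC seeded at 1 × 10^4 cells/well in DMEM with 10% FBS for 24 h, washed, then exposed for 24 h to 10% FBS alone or serial dilutions (5–40 μg/mL). MTT added (3 mg/mL stock in PBS) for 2 h at 37 °C, formazan dissolved in DMSO, absorbance read at 570 nm. Three separate experiments.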

A10 [17] = assay: Antiproliferative activity against rat A10 cells after 24 hrs by MTT assay; assay type: cell-based; procedure, shortened: as §7
Rattus norvegicus [18] = assay: Antirestenotic activity in Sprague-Dawley rat assessed as reduction in balloon injury-induced neointimal:[…] area ratio in carotid artery at 10 mg/mL, administered topically measured after 2 weeks by hematoxylin and eosin staining method relative to vehicle-treated control; assay type: functional; set-up: scale not given: the % may be the effect or the level left; procedure, shortened: as §5
A10 [19] = assay: Induction of cell cycle arrest in rat A10 cells assessed as S phase cells at 10 to 40 ug/mL after 24 hrs by PI-staining based flow cytometric analysis relative to vehicle-treated control; conditions: a10, 24 h; procedure, shortened: as §6
[20] = biological target: Focal adhesion kinase 1 (Rattus norvegicus) (UniProt O35346); assay: Inhibition of FAK-mediated ERK1 phosphorylation in rat A10 cells after 30 mins by Western blot analysis; assay type: cell-based; procedure, shortened: as §4
A10 [21] = assay: Antiproliferative activity against rat A10 cells at 5 to 25 ug/mL after 24 hrs by MTT assay relative to control; assay type: cell-based; conditions: a10, 24 h; procedure, shortened: as §7

`CC(=O)/C=C(O)/C=C/c1ccc(O)c(O)c1` [HISPOLON] was tested, and the inhibition [1] was 6.51%, the inhibition [2] was “Dose-dependent effect” and the inhibition [3] was “Dose-dependent effect”. The Activity (A10 [4]) was “Dose-dependent effect”, the inhibition [5] was “Dose-dependent effect” and the inhibition [6] was “Dose-dependent effect”. For the same compound, the Activity (A10 [7]) was “Dose-dependent effect”, the inhibition [8] was “Dose-dependent effect” and the inhibition [9] was “Dose-dependent effect”. For the same compound, the Activity (Rattus norvegicus [10]) was 58%, the inhibition [11] was 12% and the inhibition [12] was “Active”. For the same compound, the inhibition [13] was 43.2%, the Activity (A10 [14]) was “Non-toxic” and the Activity (Rattus norvegicus [15]) was “Active”. The Activity (A10 [16]) was “Toxic”, the IC50 (A10 [17]; Rattus norvegicus, A10, 24 h) was 37 µg/mL (≈ 168 µM) and the Activity (A10 [17]; rat, a10, 24 h) was “Dose-dependent effect”. The Activity (Rattus norvegicus [18]) was 25%, the Activity (A10 [19]) was “Non-toxic” and the inhibition [20] was “Dose-dependent effect”. The Activity (A10 [21]) was < 10%.
